Key:
A2780 [1] = experiment: Potentiation of 10 uM cisplatin-induced toxicity in 5 uM cisplatin resistant human A2780 cells at 0.25 uM pretreated for 48 hrs followed by 5 uM cisplatin treatment by MTT assay; format: functional
KYSE-510 [2] = experiment: Potentiation of 8 uM cisplatin-induced toxicity in 0.5 uM cisplatin resistant human KYSE-510 cells at 0.5 uM pretreated for 48 hrs followed by 0.5 uM cisplatin treatment by MTT assay; format: functional
MDA-MB-231 [3] = experiment: Potentiation of cisplatin-induced toxicity in cisplatin resistant human MDA-MB-231 cells at 1 uM pretreated for 48 hrs followed by cisplatin treatment by MTT assay; format: functional
In short: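 Resistant sublines pretreated 48 h with 1 μM HDAC inhibitor, then cisplatin over a concentration range for 72 h; MTT viability read at 544/690 nm. Cisplatin IC50 from four-parameter logistic fit of pooled data (≥3 experiments, triplicate); shift factor = IC50 of cisplatin alone divided by IC50 of the combination.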

CAL-27 [4] = experiment: Potentiation of 1 uM cisplatin-induced toxicity in 1 uM cisplatin resistant human CAL27 cells at 0.25 uM pretreated for 48 hrs followed by 1 uM cisplatin treatment by MTT assay; format: functional
CAL-27 [5] = experiment: Potentiation of 5 uM cisplatin-induced toxicity in 1 uM cisplatin resistant human CAL27 cells at 1 uM pretreated for 48 hrs followed by 1 uM cisplatin treatment by MTT assay; format: functional
KYSE-510 [6] = experiment: Potentiation of 0.5 uM cisplatin-induced toxicity in 0.5 uM cisplatin resistant human KYSE-510 cells at 0.25 uM pretreated for 48 hrs followed by 0.5 uM cisplatin treatment by MTT assay; format: functional
CAL-27 [7] = experiment: Potentiation of 45 uM cisplatin-induced toxicity in 1 uM cisplatin resistant human CAL27 cells at 1 uM pretreated for 48 hrs followed by 1 uM cisplatin treatment by MTT assay; format: functional
MDA-MB-231 [8] = experiment: Potentiation of […] cisplatin-induced toxicity in 1 uM cisplatin resistant human MDA-MB-231 cells at 1.5 uM pretreated for 48 hrs followed by 1 uM cisplatin treatment by MTT assay; format: functional
Histone deacetylase 11 = molecular target: T1, Histone deacetylase 11 (Homo sapiens, UniProt Q96DB2); experiment: Inhibition of human HDAC11 by fluorescence assay
T1 sequence (Q96DB2 whole entry): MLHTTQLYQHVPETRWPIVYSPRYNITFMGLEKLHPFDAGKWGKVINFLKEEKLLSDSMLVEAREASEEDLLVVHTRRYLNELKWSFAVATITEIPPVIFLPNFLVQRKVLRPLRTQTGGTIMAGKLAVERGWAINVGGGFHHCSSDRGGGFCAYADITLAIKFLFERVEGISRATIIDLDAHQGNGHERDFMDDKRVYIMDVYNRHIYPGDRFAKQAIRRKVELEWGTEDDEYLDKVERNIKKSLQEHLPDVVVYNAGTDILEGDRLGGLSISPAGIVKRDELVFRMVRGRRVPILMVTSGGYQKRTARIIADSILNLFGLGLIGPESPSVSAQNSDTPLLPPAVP

A2780 [9] = experiment: Potentiation of 5 uM cisplatin-induced toxicity in 5 uM cisplatin resistant human A2780 cells at 1.5 uM pretreated for 48 hrs followed by 5 uM cisplatin treatment by MTT assay; format: functional
CAL-27 [10] = experiment: Potentiation of 5 uM cisplatin-induced toxicity in 1 uM cisplatin resistant human CAL27 cells at 0.5 uM pretreated for 48 hrs followed by 1 uM cisplatin treatment by MTT assay; format: functional
MDA-MB-231 [11] = experiment: Potentiation of 10 uM cisplatin-induced toxicity in 1 uM cisplatin resistant human MDA-MB-231 cells at 1.5 uM pretreated for 48 hrs followed by 1 uM cisplatin treatment by MTT assay; format: functional
CAL-27 [12] = experiment: Potentiation of 1 uM cisplatin-induced toxicity in 1 uM cisplatin resistant human CAL27 cells at 1.5 uM pretreated for 48 hrs followed by 1 uM cisplatin treatment by MTT assay; format: functional
A2780 [13] = experiment: Potentiation of 5 uM cisplatin-induced toxicity in 5 uM cisplatin resistant human A2780 cells at 1 uM pretreated for 48 hrs followed by 5 uM cisplatin treatment by MTT assay; format: functional
Histone deacetylase 4 = Histone deacetylase 4 (Homo sapiens, UniProt P56524); experiment: Inhibition of human HDAC4 by fluorescence assay
Sequence of Histone deacetylase 4 (P56524 whole entry): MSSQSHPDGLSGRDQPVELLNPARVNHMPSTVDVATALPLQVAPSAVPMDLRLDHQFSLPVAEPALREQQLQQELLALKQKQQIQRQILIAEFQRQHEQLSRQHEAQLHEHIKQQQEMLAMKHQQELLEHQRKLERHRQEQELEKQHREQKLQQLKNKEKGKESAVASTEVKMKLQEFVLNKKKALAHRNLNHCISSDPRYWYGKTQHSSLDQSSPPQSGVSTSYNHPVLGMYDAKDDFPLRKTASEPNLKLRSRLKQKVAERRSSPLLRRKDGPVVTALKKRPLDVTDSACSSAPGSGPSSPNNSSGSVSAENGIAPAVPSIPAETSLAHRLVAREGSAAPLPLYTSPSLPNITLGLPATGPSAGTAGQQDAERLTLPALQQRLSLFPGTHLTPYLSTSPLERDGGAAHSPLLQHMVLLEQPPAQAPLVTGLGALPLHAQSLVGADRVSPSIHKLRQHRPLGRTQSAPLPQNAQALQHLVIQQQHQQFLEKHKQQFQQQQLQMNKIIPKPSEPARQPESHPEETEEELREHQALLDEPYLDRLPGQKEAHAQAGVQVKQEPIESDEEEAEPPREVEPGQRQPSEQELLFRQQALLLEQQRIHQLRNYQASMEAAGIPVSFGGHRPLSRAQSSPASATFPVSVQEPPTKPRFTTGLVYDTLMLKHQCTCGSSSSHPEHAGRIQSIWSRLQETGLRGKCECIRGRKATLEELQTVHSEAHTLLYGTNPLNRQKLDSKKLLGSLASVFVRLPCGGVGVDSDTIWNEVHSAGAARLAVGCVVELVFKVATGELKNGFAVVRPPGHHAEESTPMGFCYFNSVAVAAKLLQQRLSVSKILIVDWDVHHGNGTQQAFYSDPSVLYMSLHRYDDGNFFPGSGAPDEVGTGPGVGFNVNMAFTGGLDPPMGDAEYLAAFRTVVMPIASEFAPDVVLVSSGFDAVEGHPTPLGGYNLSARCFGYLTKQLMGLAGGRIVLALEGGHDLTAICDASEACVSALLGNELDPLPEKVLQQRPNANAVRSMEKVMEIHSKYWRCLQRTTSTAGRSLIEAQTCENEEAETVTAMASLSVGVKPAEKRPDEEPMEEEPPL

MDA-MB-231 [14] = experiment: Potentiation of 5 uM cisplatin-induced toxicity in 1 uM cisplatin resistant human MDA-MB-231 cells at 0.25 uM pretreated for 48 hrs followed by 1 uM cisplatin treatment by MTT assay; format: functional
A2780 [15] = experiment: Potentiation of 5 uM cisplatin-induced toxicity in 5 uM cisplatin resistant human A2780 cells at 0.25 uM pretreated for 48 hrs followed by 5 uM cisplatin treatment by MTT assay; format: functional
MDA-MB-231 [16] = experiment: Potentiation of 25 uM cisplatin-induced toxicity in 1 uM cisplatin resistant human MDA-MB-231 cells at 0.25 uM pretreated for 48 hrs followed by 1 uM cisplatin treatment by MTT assay; format: functional

## Cc1cc(C)cc(C(=O)NOCCCCCC(=O)NO)c1
A2780 [1]
  Activity: Dose-dependent effect
  fractional inhibitory concentration index (FICI): 0.78
KYSE-510 [2]
  Activity: Dose-dependent effect
  fractional inhibitory concentration index (FICI): 0.16
MDA-MB-231 [3]
  Activity: Dose-dependent effect
  fold change (FC): 3.53
CAL-27 [4]
  Activity: Dose-dependent effect
  fractional inhibitory concentration index (FICI): <0.2
CAL-27 [5]
  Activity: Dose-dependent effect
  fractional inhibitory concentration index (FICI): 0.26
KYSE-510 [6]
  Activity: Dose-dependent effect
  fractional inhibitory concentration index (FICI): 0.18
CAL-27 [7]
  Activity: Dose-dependent effect
  fractional inhibitory concentration index (FICI): 0.27
MDA-MB-231 [8]
  Activity: Dose-dependent effect
  fractional inhibitory concentration index (FICI): 0.8
Histone deacetylase 11
  IC50: 852 nM
A2780 [9]
  Activity: Dose-dependent effect
  fractional inhibitory concentration index (FICI): 0.81
CAL-27 [10]
  Activity: Dose-dependent effect
  fractional inhibitory concentration index (FICI): 0.45
MDA-MB-231 [11]
  Activity: Dose-dependent effect
  fractional inhibitory concentration index (FICI): 0.79
CAL-27 [12]
  Activity: Dose-dependent effect
  fractional inhibitory concentration index (FICI): 0.48
A2780 [13]
  Activity: Dose-dependent effect
  fractional inhibitory concentration index (FICI): 0.64
Histone deacetylase 4
  IC50: 11.9 nM
MDA-MB-231 [14]
  Activity: Dose-dependent effect
  fractional inhibitory concentration index (FICI): <0.2
A2780 [15]
  Activity: Dose-dependent effect
  fractional inhibitory concentration index (FICI): 0.85
MDA-MB-231 [16]
  Activity: Dose-dependent effect

From ChEMBL document CHEMBL2311425, “Histone deacetylase (HDAC) inhibitors with a novel connecting unit linker region reveal a selectivity profile for HDAC4 and HDAC5 with improved activity against chemoresistant cancer cells” (J Med Chem, 2013)
